Measurements from different studies.
Target: Insulin-like growth factor 1 receptor (IGF1R, Homo sapiens, UniProt P08069)

Compound	read-out	method	tested at	remaining binding
CN(c1nccc(-c2cnn3ncccc23)n1)C1CC1	binding		1 µM	93%
O=C(c1ccc(Nc2ncc(Cl)c(-c3cc4ccccc4s3)n2)cc1)N1CCC(N2CCCC2)CC1	binding	competition with immobilised ligand	1 µM	40%
C[C@H]1CCN(c2nccc(-c3cnn4ncccc34)n2)C1	binding		1 µM	90%
CCN1CCN(Cc2ccc(C(=O)Nc3ccc(C)c(Oc4ccc5c(c4)CC(=O)N5)c3)cc2C(F)(F)F)CC1	binding	competition with immobilised ligand	1 µM	100%
CCS(=O)(=O)c1cc2cc(C[C@](O)(CC(C)(C)c3ccc(F)cc3C(N)=O)C(F)(F)F)[nH]c2cn1	cell-free assay	competition with immobilised ligand	1 µM	100%
COc1cnc(Nc2cccc(S(N)(=O)=O)c2)nc1N1CCN(c2ccccc2)CC1	binding	competition with immobilised ligand	1 µM	100%
COc1ccc2c(c1)O[C@@H](c1ccc(OC)c(OC)c1)C[C@H]2NC(=O)C1(c2ccc3c(c2)OC(F)(F)O3)CC1	cell-free assay	competition with immobilised ligand	1 µM	90%
C[C@@H](c1ccc(-n2cnc3c(N)ncnc32)cc1)N1CCc2nn(C)c(Cc3ccccc3)c2C1=O	binding	competition with immobilised ligand	0.1 µM	38%
Cc1cnc(Nc2ccc(C(=O)N3CCC(N4CCCC4)CC3)cc2)nc1-c1cc2ccccc2s1	binding	competition with immobilised ligand	1 µM	45%
CC1CCCN1c1nccc(-c2cnn3ncccc23)n1 (stereo not shown)	binding		1 µM	96%
N#Cc1ccccc1CSc1nnc2c(n1)[nH]c1ccccc12	binding	competition with immobilised ligand	10 µM	91%
CO[C@@H](C)c1c(Nc2ccc([C@H](N(C)C(=O)C3CCS(=O)(=O)CC3)C(F)(F)F)cc2)cnc2cc(Cl)nn12	cell-free assay	competition with immobilised ligand	1 µM	100%
CNC(=O)[C@@H]1CC[C@@H](n2c(-c3ccc4cnccc4c3)nc3ccc(C(=O)NCc4cccc(C(N)=O)c4)cc32)C1	binding	competition with immobilised ligand	1 µM	100%
Cc1nc(C2CCN(C(=O)c3ccc(OC(F)(F)F)cc3N)CC2)c2ncc(N3CCN(C)CC3)cc2n1	cell-free assay	competition with immobilised ligand	1 µM	91%
CN(C)c1nccc(-c2cnc3ncccn23)n1	binding		1 µM	89%
CN1CCN(c2cnc3c(C4CCN(C(=O)c5ccc(OC(F)(F)F)cc5N)CC4)ncnc3c2)CC1	cell-free assay	competition with immobilised ligand	1 µM	100%
F[C@@H]1CCN(c2nccc(-c3cnn4ncccc34)n2)C1	binding		1 µM	89%
NS(=O)(=O)c1cc(NC(=O)Cc2ccccc2)ccc1Oc1cccc(Cl)c1	cell-free assay	competition with immobilised ligand	1 µM	100%
O=C(NCC1CCOCC1)c1n[nH]cc1NC(=O)c1c(F)cccc1F	binding	competition with immobilised ligand	1 µM	96%
C=CC(=O)N1CCC(C(=O)NCC(=O)N2CCN(c3nc(-c4cnc(N)nc4C(F)F)nc(N4CCOCC4)n3)CC2)CC1	binding	competition with immobilised ligand	1 µM	100%
N[C@@H]1CCN(c2nccc(-c3cnn4ncccc34)n2)C1	binding		1 µM	99%
O=C(c1ccc(Nc2ncc(Cl)c(-c3ccc(Cl)s3)n2)cc1)N1CCC(N2CCCC2)CC1	binding	competition with immobilised ligand	1 µM	19%
C[C@@H]1CN(c2ccc3ncc(-c4ccc5[nH]nc(C6CC6)c5c4)n3n2)C[C@H](C)O1	binding	competition with immobilised ligand	50 nM	99%
O=C1NC(c2ccccn2)Sc2ccccc21 (stereo not shown)	cell-free assay	competition with immobilised ligand	1 µM	80%
c1cncc(-c2cccc(Nc3nccc(NC4CCCCC4)n3)c2)c1	binding	competition with immobilised ligand	10 µM	67%
